According to ChEMBL document CHEMBL1133510, “Synthesis and evaluation of novel steroidal oxime inhibitors of P450 17 (17 alpha-hydroxylase/C17-20-lyase) and 5 alpha-reductase types 1 and 2” (J Med Chem, 2000):

What was measured:
[1] = molecular target: T1, 3-oxo-5-alpha-steroid 4-dehydrogenase 2 (Homo sapiens, UniProt P31213); experiment: Inhibition of steroid 5-alpha-reductase type 2 from human BPH tissue at 210 nM testosterone; No inhibition
T1 sequence (P31213 whole entry): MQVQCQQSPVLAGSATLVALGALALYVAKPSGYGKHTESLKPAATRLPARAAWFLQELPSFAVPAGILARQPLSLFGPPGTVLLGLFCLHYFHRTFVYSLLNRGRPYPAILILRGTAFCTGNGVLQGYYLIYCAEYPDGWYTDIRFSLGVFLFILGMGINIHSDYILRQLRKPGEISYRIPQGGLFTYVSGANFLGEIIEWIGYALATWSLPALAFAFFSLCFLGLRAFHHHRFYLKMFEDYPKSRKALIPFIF
In short: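 Enzyme from prostate homogenate of BPH patients, assayed at pH 5.5 with radiolabeled testosterone at 210 nM; product separated by HPLC. IC50 taken as inhibitor concentration giving 50% inhibition; mean of at least two experiments.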

[2] = molecular target: T2, Steroid 17-alpha-hydroxylase/17,20 lyase (Homo sapiens, UniProt P05093); experiment: Evaluated for the inhibitory activity towards Cytochrome P450 17 human enzyme using testicular microsome at 25 uM of substrate (progesterone); design: species or system Testis
T2 sequence (P05093 whole entry): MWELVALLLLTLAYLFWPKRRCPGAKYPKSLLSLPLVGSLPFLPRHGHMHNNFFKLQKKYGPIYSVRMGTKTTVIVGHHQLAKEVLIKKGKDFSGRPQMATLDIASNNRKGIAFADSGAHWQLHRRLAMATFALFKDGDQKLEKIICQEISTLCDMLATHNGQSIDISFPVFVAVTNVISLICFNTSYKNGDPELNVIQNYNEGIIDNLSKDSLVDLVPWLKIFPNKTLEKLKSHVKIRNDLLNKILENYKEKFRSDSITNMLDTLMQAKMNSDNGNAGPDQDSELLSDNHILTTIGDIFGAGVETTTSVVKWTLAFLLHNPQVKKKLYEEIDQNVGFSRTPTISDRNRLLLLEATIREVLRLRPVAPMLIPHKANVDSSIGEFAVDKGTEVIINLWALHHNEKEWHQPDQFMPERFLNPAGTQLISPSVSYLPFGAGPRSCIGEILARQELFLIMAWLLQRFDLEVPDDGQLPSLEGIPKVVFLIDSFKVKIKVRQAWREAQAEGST

[3] = molecular target: T3, Steroid 17-alpha-hydroxylase/17,20 lyase (Rattus norvegicus, UniProt P11715); experiment: Evaluated for the inhibitory activity towards Cytochrome P450 17 rat enzyme using testicular microsome at 25 uM of substrate (progesterone); design: species or system Testis
T3 sequence (P11715 whole entry): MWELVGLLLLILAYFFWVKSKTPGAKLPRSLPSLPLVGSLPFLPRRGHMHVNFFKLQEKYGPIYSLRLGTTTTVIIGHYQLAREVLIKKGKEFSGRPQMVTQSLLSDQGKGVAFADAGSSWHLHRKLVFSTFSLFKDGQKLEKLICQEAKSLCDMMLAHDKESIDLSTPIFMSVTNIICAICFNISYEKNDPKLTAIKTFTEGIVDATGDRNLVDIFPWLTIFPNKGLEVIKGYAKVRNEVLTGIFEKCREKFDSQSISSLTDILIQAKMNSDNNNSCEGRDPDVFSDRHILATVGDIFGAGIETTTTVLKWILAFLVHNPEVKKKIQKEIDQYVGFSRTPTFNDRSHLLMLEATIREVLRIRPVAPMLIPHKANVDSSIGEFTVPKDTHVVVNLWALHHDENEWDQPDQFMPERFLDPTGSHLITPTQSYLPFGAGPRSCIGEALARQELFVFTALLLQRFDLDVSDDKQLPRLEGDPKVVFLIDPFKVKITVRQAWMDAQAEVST
In short: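 Testicular microsomes (human for human enzyme, rat for rat enzyme) incubated with progesterone substrate at 25 µM; product measured by RP-HPLC with UV detection. IC50 = concentration giving 50% inhibition, mean of at least two experiments.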

[4] = molecular target: T4, 3-oxo-5-alpha-steroid 4-dehydrogenase 1 (Homo sapiens, UniProt P18405); experiment: Evaluated for the inhibitory activity against human steroid 5-alpha-reductase type I in human DU-145 cell assay at 5 nM of androstenedione; type: cell-based
T4 sequence (P18405 whole entry): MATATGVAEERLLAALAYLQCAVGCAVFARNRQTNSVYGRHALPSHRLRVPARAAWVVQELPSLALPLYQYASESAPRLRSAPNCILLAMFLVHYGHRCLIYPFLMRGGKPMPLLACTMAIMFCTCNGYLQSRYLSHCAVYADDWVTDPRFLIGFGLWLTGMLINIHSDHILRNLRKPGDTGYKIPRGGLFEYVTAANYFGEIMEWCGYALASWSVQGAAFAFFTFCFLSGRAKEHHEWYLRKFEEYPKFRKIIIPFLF
In short: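 Whole human DU-145 cells as source of type 1 enzyme, incubated with radiolabeled androstenedione at 5 nM; HPLC separation of product. IC50 = inhibitor concentration giving 50% inhibition; mean of at least two experiments.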

C/C(=N/O)C1=CC=C2C3CCC4=CC(=O)CCC4(C)C3CCC12C (centres undefined)
IC50 [1]: Not Active
IC50 [2]: 0.2 µM
IC50 [3]: > 125 µM
IC50 [4]: > 10 µM
